Bioassay records: PubChem BioAssay, Broad Institute
Rtt109 HAT inh: blocks Candida albicans Rtt109/Vps75 acetyltransferase activity | Q5AAJ8 | purified Rtt109/Vps75, ThioGlo CoA-SH fluorescence, 4 h | inhibition, % at 34.9 µM | 330,000 tested, 0.16% active | AID 540336;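 active means inhibition of at least 50% in every replicate; inconclusive means best replicate reaches 50% inhibition but some replicates fall short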
Target sequence (Q5AAJ8 whole entry, looked up): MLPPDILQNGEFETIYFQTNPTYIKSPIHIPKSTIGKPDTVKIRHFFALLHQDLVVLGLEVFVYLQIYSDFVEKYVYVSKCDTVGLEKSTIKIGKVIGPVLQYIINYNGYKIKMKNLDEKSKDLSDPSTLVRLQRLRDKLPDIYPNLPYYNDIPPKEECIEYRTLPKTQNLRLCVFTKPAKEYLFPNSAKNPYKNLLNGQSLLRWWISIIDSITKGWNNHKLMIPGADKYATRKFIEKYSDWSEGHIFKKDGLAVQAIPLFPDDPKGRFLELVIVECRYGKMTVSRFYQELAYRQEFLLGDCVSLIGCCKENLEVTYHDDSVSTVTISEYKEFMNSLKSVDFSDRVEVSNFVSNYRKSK
CAL PDZ FP-1: CAL PDZ (human) peptide binding inhibition; Q9HD26; purified CAL PDZ, TMR-peptide fluorescence polarization, 1 h; inhibition, % at 24.9 µM; 300,000 tested, 0.92% active; AID 602252;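 active means mean inhibition of at least 30% with at least half of replicates also reaching 30%; inconclusive means no clear call, values can overlap the other calls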
ALR inh: blocks human ALR sulfhydryl oxidase activity | AID 485317 | purified ALR, DTT oxidation, H2O2 HRP-luminol luminescence | P55789 | inhibition, % (test concentration not listed) | 290,000 tested, 3.8% active;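 active means mean replicate inhibition above about 79%, with every replicate also reaching it, limit read from the data; inconclusive means only one of the two criteria met; inactive means mean below limit and not every replicate reaching it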
Target sequence (P55789 whole entry, looked up): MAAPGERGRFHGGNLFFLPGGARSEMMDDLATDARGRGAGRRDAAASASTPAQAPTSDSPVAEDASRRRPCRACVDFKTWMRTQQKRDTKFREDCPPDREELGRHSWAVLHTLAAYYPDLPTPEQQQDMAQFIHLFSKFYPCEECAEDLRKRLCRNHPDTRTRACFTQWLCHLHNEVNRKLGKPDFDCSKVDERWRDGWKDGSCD
Dyrk1A ADPGlo: inhibitors of rat Dyrk1A kinase; Q63470; ADP-Glo luminescence, NFATc1 peptide; 310,000 tested, 0.43% active; AID 504441; inhibition, % at 12.5 µM; in the data active means inhibition above about 50%
CAL PDZ FP-2: blocks peptide binding to human CAL PDZ domain; Q9HD26; purified CAL PDZ, TMR-peptide fluorescence polarization, 1 h; inhibition, % at 20 µM; 330,000 tested, 0.02% active; AID 504414;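 active means highest replicate inhibition of at least 40%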
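System: tagged CAL PDZ domain. Schedule: 1 h room-temperature incubation prior to read. Signal: fluorescence polarization (mP). Measure: percent inhibition from loss of millipolarization.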
Hits are given with their value; 0 = inactive; ? = inconclusive; - = no result given. Shown are actives, neighbours in structure and some others; about 4.3% of the full set was active somewhere.

SMILES	Rtt109 HAT inh	CAL PDZ FP-1	ALR inh	Dyrk1A ADPGlo	CAL PDZ FP-2
Cc1nn(CC(=O)NCc2cccnc2)c(C)c1[N+](=O)[O-]	68.2	0	-	0	0
CC1CCC(NC(=O)c2ccc3c(c2)S(=O)(=O)c2ccccc2C3=O)CC1 (stereo not drawn)	0	0	0	0	42.5
O=C(NC1CCCCC1)C1CCN(c2nccs2)CC1	0	33.5	0	0	0
CC(=O)c1cccc(NC(=O)COC(=O)CCC(=O)c2ccc(F)cc2)c1	0	0	0	0	0
O=C(NO)c1ccc(OC(F)F)cc1	0	0	98.7	0	0
CC(C)(C)c1ccc(-c2nc3cc(N)ccc3o2)cc1	0	-	99	0	0
CN(CCCNC(=O)CCC(=O)N1CCOc2ccc(Cl)cc21)Cc1ccccc1	0	-	93	0	0
CCN(c1ccc(NC(=O)COC(=O)CCC(=O)c2ccc(F)cc2)cc1)C(C)C	0	0	93	0	0
O=C(NNC(=O)c1ccc2ccccc2n1)c1ccc(O)cc1	0	0	-	0	0
O=C(O)c1cc(N/N=C/c2ccc3c(c2)OCO3)ccc1Cl	0	0	0	0	0
CS(=O)(=O)c1ccc(Cl)c(NC(=O)COC(=O)COc2ccc3c(c2)CCC3)c1	0	0	0	-	0
Cc1cc(C(=O)Nc2ccc(C#N)cc2)on1	0	0	0	0	0
CC1Cc2ccccc2N1C(=O)CSc1nn2c(=O)c(C(C)(C)C)nnc2s1 (stereo not drawn)	0	0	-	-	0
CCCCN(C)CCNC(=O)c1cc2c(-c3ccccc3F)nn(C)c2s1	0	42.8	-	0	0
O=C(CN1CCN(c2ccccc2)CC1)Nc1ccc2c(c1)OCCO2	0	0	0	-	0
CCN(CC)c1ccc2c(C)cc(=O)oc2c1	0	0	99	-	0
O=C(Nc1ccccc1[N+](=O)[O-])C1COc2ccccc2O1 (stereo not drawn)	0	0	-	0	0
CCN(CC)c1ccc(NC(=O)CCNC(=O)c2ccco2)cc1	0	0	99.0	0	0
CN(C)/C=C1\Oc2ccc3ccccc3c2C1=O	0	0	0	0	0
NC(=S)Cc1ccc(Cl)cc1Cl	0	0	0	0	0
Cc1ccccc1NC(=O)c1ccccc1N(C)S(=O)(=O)c1ccccc1	0	0	0	-	0
Cc1cc(C)nc(NS(=O)(=O)c2ccc(NC(=O)Cc3ccccc3F)cc2)n1	0	0	99.0	0	0
CN1CCN(c2ccc(NC(=O)c3ccc(Cl)cc3)cn2)CC1	0	0	94	-	0
Cc1ccc(S(=O)(=O)Nc2c(O)ccc3ccccc23)cc1	-	-	88	-	-
CCc1ccc(-c2nc(CS(=O)CC(=O)NCCCN3CCOCC3)c(C)o2)cc1 (stereo not drawn)	0	0	100	0	0
SMILES	Rtt109 HAT inh	CAL PDZ FP-1	ALR inh	Dyrk1A ADPGlo	CAL PDZ FP-2
CCOc1ccc(C(=O)NCc2ccccc2)cc1Br	0	0	0	0	0
CCC(C)c1ccccc1N1CC(C(=O)Nc2ccccc2N2CCCC2)CC1=O (stereo not drawn)	0	0	0	0	0
N#C/C(=C\c1cccnc1)C(=O)Nc1cccc2ccccc12	0	0	95	0	0
CCOc1ccccc1/C=N/NC(=O)c1cccc(S(=O)(=O)N(CC)CC)c1	0	-	0	0	0
Cc1ccc(NC(=S)N(CCCN2CCCC2)Cc2cccn2Cc2ccc(Cl)cc2)cc1Cl	0	0	0	0	0
COc1ccccc1C(=O)Nc1ccc2c(c1)nc1n2CCN(Cc2ccccc2)C1	0	0	-	0	0
Cc1ccccc1N1CCN(c2ccc(NC(=O)C3CCCCC3C(=O)O)cc2)CC1 (stereo not drawn)	0	0	0	0	0
O=C(CCc1ccccc1)NNC(=S)NC(=O)c1ccccc1	0	0	97.6	0	0
FC(F)(F)c1ccc2c(c1)N1CCCC1CN2 (stereo not drawn)	0	0	0	0	0
Cc1c(S(=O)(=O)N(C)C2CCCCC2)c(=O)n(C)c(=O)n1C	0	0	0	0	0
CCOC(=O)c1cnc2ncnn2c1N	-	52	0	0	0
O=C(Nc1nc2ccccc2s1)c1ccccc1	0	-	0	0	0
O=c1c(Cl)c(N2CCN(c3ccc(F)cc3)CC2)cnn1C12CC3CC(CC(C3)C1)C2	0	0	77.1	0	0
CCN(CC)c1ccc2c(c1)oc(=O)c1c(Cl)cc(=O)oc12	0	-	97	0	0
Cc1ccccc1C(=O)NNC(=S)NC(=O)c1ccccc1	0	0	98.3	0	0
Cc1ccc(C#N)c(SCc2nnc(-c3ccc(Cl)cc3)o2)n1	58	0	0	0	0
COC(=O)c1c(-c2ccccc2)nn(-c2ccccc2)c1C(=O)OC	0	0	0	0	0
Nc1ncnc2c(C3OC(CO)C(O)C3O)scc12 (stereo not drawn)	0	0	-	0	0
COc1ccc(C(CNC(=O)Cc2ccc(-c3ccccc3)cc2)N(C)C)cc1 (stereo not drawn)	0	0	0	0	0
COc1ccc(OC)c2sc(N3CCc4ccccc4C3)nc12	0	33	-	-	0
Cc1cccc(NC(=O)C2C3C=CC(O3)C2C(=O)O)c1 (stereo not drawn)	-	-	0	-	-
COC(=O)c1ccccc1S(=O)(=O)NCc1nc2nc(C)cc(C)n2n1	0	-	0	0	0
COc1ccc(S(=O)(=O)Cc2ccc(C(=O)N3CCc4ccccc4C3)o2)cc1	0	0	96.7	0	0
O=C(CSc1nc(=O)n(CCCN2CCOCC2)c2c1CCCC2)Nc1cccc([N+](=O)[O-])c1	0	0	0	0	0
COCCNC(=O)C(c1ccc(F)cc1)N(C(=O)CCC(=O)Nc1ccccn1)C1CCCCC1 (stereo not drawn)	0	0	-	0	0
SMILES	Rtt109 HAT inh	CAL PDZ FP-1	ALR inh	Dyrk1A ADPGlo	CAL PDZ FP-2
O=C1CCCN1c1ccc(C(=O)N(Cc2nnc(-c3ccc(Cl)cc3)o2)C2CC2)cc1	0	0	0	0	0
CCn1c(CCn2c3ccccc3c3ccccc32)n[nH]c1=S	50	0	88	0	0
Cc1nc(SCc2ccc(C(=O)O)cc2)nc2c1CCCC2	0	-	96	0	0
CCOC(=O)CC1=NN(c2ccccc2)C(=O)C1	0	0	0	0	0
CCN1CCN(C(=O)CCNC(=O)Cn2cnc3ccccc3c2=O)CC1	0	0	-	0	0
COc1ccc(/C=C/C(=O)c2c(O)ccc3c(C)cc(=O)oc23)cc1	0	0	-	0	0
O=C(CC(SCCO)c1ccc(F)cc1)c1ccco1 (stereo not drawn)	0	0	89	0	0
CC(=O)Nc1ccc(NC(=O)CSc2nc3nc(-c4cccs4)cc(C(F)(F)F)c3c(=O)[nH]2)cc1	-	0	99	0	0
COC(=O)Cc1cc(=O)n2[nH]c(C)c(-c3ccccc3)c2n1	0	0	0	0	0
CN(C)S(=O)(=O)c1ccc(C(=O)NCc2nnc(SCC(=O)N3CCCC3)o2)cc1	0	-	0	-	0
